Laboratory results as given in ChEMBL document CHEMBL1921722, “In vitro and in vivo evaluation of select kahalalide F analogs with antitumor and antifungal activities” (Bioorg Med Chem, 2011).
Active and inactive are the calls of the source. The calls are words filed in the database; no cut-off is given here.

Columns and labels:
MCF7 = assay: Cytotoxicity against human MCF7 cells assessed as cell growth at 8 nM by sulforhodamine B assay relative to control; type: functional; details: read-out: Activity
IGROV-1 [1] = assay: Cytotoxicity against human IGROV1 cells assessed as cell growth at 80 uM by sulforhodamine B assay relative to control; type: functional; details: read-out: Activity
IGROV-1 [2] = assay: Cytotoxicity against human IGROV1 cells assessed as cell growth at 8 nM by sulforhodamine B assay relative to control; type: functional; details: read-out: Activity
DU-145 [3] = assay: Cytotoxicity against human DU145 cells assessed as cell growth at 8 uM by sulforhodamine B assay relative to control; type: functional; details: read-out: Activity
In short: (§1)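 Run at NCI in the DTP 60-cell-line human tumor panel by standard procedure. Compounds were first screened at a single concentration, then tested at five tenfold-spaced concentrations. GI50 is the concentration reducing treated-cell growth to half that of untreated controls; TGI is the concentration completely halting growth.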

SK-MEL-2 = assay: Cytotoxicity against human SK-MEL-2 cells by sulforhodamine B assay; type: functional
In short: (§2)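 NCI Developmental Therapeutics Program 60-cell-line human tumor panel screen, run at NCI. A single-concentration pre-screen was followed by a five-concentration dose-response in 10-fold steps. GI50 is the concentration that reduces growth of treated cells to half that of untreated control cells. TGI is the concentration that completely halts growth.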

A498 = assay: Cytotoxicity against human A498 cells assessed as cell growth at 8 nM by sulforhodamine B assay relative to control; type: functional; details: read-out: Activity; in short: as §1
K562 = assay: Cytotoxicity against human K562 cells assessed as cell growth at 8 uM by sulforhodamine B assay relative to control; type: functional; details: read-out: Activity
IGROV-1 [4] = assay: Cytotoxicity against human IGROV1 cells assessed as cell growth at 8 uM by sulforhodamine B assay relative to control; type: functional; details: read-out: Activity
LOX IMVI = assay: Cytotoxicity against human LOXIMVI cells by sulforhodamine B assay; type: functional; in short: as §2
HCT-15 = assay: Cytotoxicity against human HCT15 cells assessed as cell growth at 8 uM by sulforhodamine B assay relative to control; type: functional; details: read-out: Activity
Staphylococcus aureus = assay: Antimicrobial activity against methicillin-resistant Staphylococcus aureus ATCC 43300 by CLSI method; type: functional, organism-based
IGROV-1 [5] = assay: Cytotoxicity against human IGROV1 cells assessed as cell growth at 800 nM by sulforhodamine B assay relative to control; type: functional; details: read-out: Activity
SK-MEL-28 = assay: Cytotoxicity against human SK-MEL-28 cells assessed as cell growth at 8 uM by sulforhodamine B assay relative to control; type: functional; details: read-out: Activity
OVCAR-5 [6] = assay: Cytotoxicity against human OVCAR5 cells assessed as cell growth at 8 nM by sulforhodamine B assay relative to control; type: functional; details: read-out: Activity
HOP-62 = assay: Cytotoxicity against human HOP62 cells assessed as cell growth at 8 uM by sulforhodamine B assay relative to control; type: functional; details: read-out: Activity
786-0 [7] = assay: Cytotoxicity against human 786-0 cells by sulforhodamine B assay; type: functional; in short: as §1
SW-620 = assay: Cytotoxicity against human SW620 cells assessed as cell growth at 80 uM by sulforhodamine B assay relative to control; type: functional; details: read-out: Activity
HCT-116 = assay: Cytotoxicity against human HCT116 cells assessed as cell growth at 8 nM by sulforhodamine B assay relative to control; type: functional; details: read-out: Activity
SN12C [8] = assay: Cytotoxicity against human SN12C cells assessed as cell growth at 8 uM by sulforhodamine B assay relative to control; type: functional; details: read-out: Activity
SNB-19 [9] = assay: Cytotoxicity against human SNB19 cells assessed as cell growth at 80 nM by sulforhodamine B assay relative to control; type: functional; details: read-out: Activity
M14 = assay: Cytotoxicity against human M14 cells assessed as cell growth at 80 nM by sulforhodamine B assay relative to control; type: functional; details: read-out: Activity
SF-268 = assay: Cytotoxicity against human SF268 cells assessed as cell growth at 8 uM by sulforhodamine B assay relative to control; type: functional; details: read-out: Activity
SF-295 = assay: Cytotoxicity against human SF295 cells assessed as cell growth at 80 uM by sulforhodamine B assay relative to control; type: functional; details: read-out: Activity
SN12C [10] = assay: Cytotoxicity against human SN12C cells by sulforhodamine B assay; type: functional; in short: as §2
NCI-H23 = assay: Cytotoxicity against human NCI-H23 cells assessed as cell growth at 80 nM by sulforhodamine B assay relative to control; type: functional; details: read-out: Activity
MOLT-4 [11] = assay: Cytotoxicity against human MOLT4 cells assessed as cell growth at 80 nM by sulforhodamine B assay relative to control; type: functional; details: read-out: Activity
MDA-MB-435 [12] = assay: Cytotoxicity against human MDA-MB-435 cells assessed as cell growth at 8 uM by sulforhodamine B assay relative to control; type: functional; details: read-out: Activity
SNB-19 [13] = assay: Cytotoxicity against human SNB19 cells assessed as cell growth at 80 uM by sulforhodamine B assay relative to control; type: functional; details: read-out: Activity
OVCAR-8 = assay: Cytotoxicity against human OVCAR8 cells assessed as cell growth at 8 nM by sulforhodamine B assay relative to control; type: functional; details: read-out: Activity
OVCAR-5 [14] = assay: Cytotoxicity against human OVCAR5 cells assessed as cell growth at 80 uM by sulforhodamine B assay relative to control; type: functional; details: read-out: Activity
COLO 205 = assay: Cytotoxicity against human COLO205 cells by sulforhodamine B assay; type: functional; in short: as §1
Malme-3M = assay: Cytotoxicity against human MALME-3M cells assessed as cell growth at 8 nM by sulforhodamine B assay relative to control; type: functional; details: read-out: Activity
UACC-257 = assay: Cytotoxicity against human UACC257 cells assessed as cell growth at 800 nM by sulforhodamine B assay relative to control; type: functional; details: read-out: Activity
SK-MEL-5 = assay: Cytotoxicity against human SK-MEL-5 cells assessed as cell growth at 80 uM by sulforhodamine B assay relative to control; type: functional; details: read-out: Activity
MDA-MB-435 [15] = assay: Cytotoxicity against human MDA-MB-435 cells assessed as cell growth at 80 nM by sulforhodamine B assay relative to control; type: functional; details: read-out: Activity
MOLT-4 [16] = assay: Cytotoxicity against human MOLT4 cells assessed as cell growth at 800 nM by sulforhodamine B assay relative to control; type: functional; details: read-out: Activity
DU-145 [17] = assay: Cytotoxicity against human DU145 cells assessed as cell growth at 80 uM by sulforhodamine B assay relative to control; type: functional; details: read-out: Activity
786-0 [18] = assay: Cytotoxicity against human 786-0 cells assessed as cell growth at 80 nM by sulforhodamine B assay relative to control; type: functional; details: read-out: Activity; in short: as §1
SNB-75 = assay: Cytotoxicity against human SNB75 cells assessed as cell growth at 800 nM by sulforhodamine B assay relative to control; type: functional; details: read-out: Activity
BT-549 [19] = assay: Cytotoxicity against human BT549 cells assessed as cell growth at 800 nM by sulforhodamine B assay relative to control; type: functional; details: read-out: Activity; in short: as §1
RXF 393 = assay: Cytotoxicity against human RXF393 cells assessed as cell growth at 80 uM by sulforhodamine B assay relative to control; type: functional; details: read-out: Activity
Mus musculus = assay: Acute toxicity in athymic nude mouse assessed as mortality at 400 mg/kg, […] after 19 days; type: organism-based; parameters: dose 400 mg/kg, route intraperitoneal; details: in vivo, ip, 456 h
BT-549 [20] = assay: Cytotoxicity against human BT549 cells assessed as cell growth at 8 nM by sulforhodamine B assay relative to control; type: functional; details: read-out: Activity; in short: as §1

## C/C=C1\NC(=O)[C@H](Cc2ccccc2)NC(=O)[C@@H](C(C)C)NC(=O)[C@@H]([C@@H](C)CC)NC(=O)[C@H](NC(=O)[C@H](NC(=O)[C@H](CCCNCc2ccc(F)c(C)c2)NC(=O)[C@H]2CCCN2C(=O)[C@H](NC(=O)[C@@H](NC(=O)[C@@H](NC(=O)[C@H](NC(=O)CCCC(C)C)C(C)C)[C@@H](C)O)C(C)C)C(C)C)[C@@H](C)CC)[C@@H](C)OC(=O)[C@H](C(C)C)NC1=O
MCF7
  growth at 0.008 µM: 95%
IGROV-1 [1]
  growth at 80 µM: -26%
IGROV-1 [2]
  growth at 0.008 µM: 104%
DU-145 [3]
  growth at 8 µM: -100%
SK-MEL-2
  GI50: 1.41 µM
SK-MEL-2; read-out: pTGI (converted)
  TGI: 2.69 µM
A498
  growth at 0.008 µM: 102%
K562
  growth at 8 µM: -43%
IGROV-1 [4]
  growth at 8 µM: -75%
LOX IMVI
  GI50: 1.48 µM
  LC50: 4.9 µM
LOX IMVI; read-out: pTGI (converted)
  TGI: 2.69 µM
HCT-15
  growth at 8 µM: -92%
Staphylococcus aureus
  Activity: inactive
IGROV-1 [5]
  growth at 0.8 µM: 48%
SK-MEL-28
  growth at 8 µM: -83%
OVCAR-5 [6]
  growth at 0.008 µM: 107%
HOP-62
  growth at 8 µM: -93%
786-0 [7]
  GI50: 1.29 µM
  LC50: 4.17 µM
786-0 [7]; read-out: pTGI (converted)
  TGI: 2.34 µM
SW-620
  growth at 80 µM: -80%
HCT-116
  growth at 0.008 µM: 98%
SN12C [8]
  growth at 8 µM: -81%
SNB-19 [9]
  growth at 0.08 µM: 96%
M14
  growth at 0.08 µM: 99%
SF-268
  growth at 8 µM: -63%
SF-295
  growth at 80 µM: -35%
SN12C [10]
  GI50: 1.26 µM
  LC50: 4.9 µM
SN12C [10]; read-out: pTGI (converted)
  TGI: 2.45 µM
NCI-H23
  growth at 0.08 µM: 100%
MOLT-4 [11]
  growth at 0.08 µM: 97%
MDA-MB-435 [12]
  growth at 8 µM: -95%
SNB-19 [13]
  growth at 80 µM: -66%
OVCAR-8
  growth at 0.008 µM: 107%
OVCAR-5 [14]
  growth at 80 µM: -98%
COLO 205; read-out: GI50
  GI50: 0.135 µM
COLO 205; read-out: pGI50 (converted)
  GI50: 0.135 µM
Malme-3M
  growth at 0.008 µM: 108%
UACC-257
  growth at 0.8 µM: 88%
SK-MEL-5
  growth at 80 µM: -100%
MDA-MB-435 [15]
  growth at 0.08 µM: 103%
MOLT-4 [16]
  growth at 0.8 µM: 96%
DU-145 [17]
  growth at 80 µM: -91%
786-0 [18]
  growth at 0.08 µM: 97%
SNB-75
  growth at 0.8 µM: 21%
BT-549 [19]
  growth at 0.8 µM: 87%
RXF 393
  growth at 80 µM: -79%
Mus musculus
  Activity: Toxic
BT-549 [20]
  growth at 0.008 µM: 106%
